Assay results reported in publication PMC10107787 (Chemistry (Weinheim an Der Bergstrasse, Germany), 2022).

Key:
[1] = LogD7.4, miniaturized shake-flask procedure; format: physicochemical; details: pH 7.4
Outline: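 Measured in three repeats, and the reported logD is their mean.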

[2] = Amide temperature coefficients by variable temperature 1H NMR; format: physicochemical
Outline: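 Variable-temperature ¹H NMR at 500 MHz with a cryoprobe, using 16 scans and a 0.7 s relaxation delay. DMSO‑d₆ series ran from 25 to 65 or 20 to 60 °C; the CDCl₃ series ran from 10 to 50 °C; both used 10 °C steps. Each NH coefficient was calculated as (δ_high−δ_low)/(T_high−T_low), in ppb/K.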

[3] = Permeability across Caco-2 cell monolayers; format: in vitro ADME; details: human, Caco-2, ER (efflux ratio, Papp BA/Papp AB), Caco-2 cell monolayers, no inhibitors
Outline: (§1)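 Apical‑to‑basolateral and basolateral‑to‑apical Papp were measured across Caco‑2 monolayers. Efflux ratio is Papp BA/Papp AB. A parallel set was run with a cocktail of three inhibitors aimed at the three major efflux transporters. Papp AB is the mean±std of three repeats.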

Caco‐2 cell monolayers = experiment: Permeability across Caco-2 cell monolayers; format: in vitro ADME
Outline: as §1

For `COC(=O)N[C@H](C(=O)N1CCC[C@H]1c1nc(-c2ccc(-c3ccc(-c4c[nH]c([C@@H]5CCCN5C(=O)[C@@H](NC(=O)OC)C(C)C)n4)cc3)cc2)c[nH]1)C(C)C` [Daclatasvir], the logD [1] was 3.9, the “Temperature coefficient, CDCl3” value ([2]; daclatasvir proton 2’’’‐NH) was −3.3 ppb/K and the “Temperature coefficient, DMSO‐d6” value ([2]; daclatasvir proton 2’’’‐NH) was −3.8 ppb/K. It also gave an efflux ratio [3] of 38.
In the case of `COc1ccc2c(O[C@@H]3C[C@H]4C(=O)N[C@]5(C(=O)NS(=O)(=O)C6CC6)C[C@H]5/C=C\CCCCN(C)C(=O)[C@@H]4C3)cc(-c3nc(C(C)C)cs3)nc2c1C` [Simeprevir], the logD [1] is reported as 3.7, the “Temperature coefficient, CDCl3” value ([2]; simeprevir proton 1’’’‐NH) is reported as −8.8 ppb/K and the “Temperature coefficient, DMSO‐d6” value ([2]; simeprevir proton 1’’’‐NH) is reported as −2.5 ppb/K. The “Temperature coefficient, CDCl3” value ([2]; simeprevir proton 13‐NH) was −1.3 ppb/K, the “Temperature coefficient, DMSO‐d6” value ([2]; simeprevir proton 13‐NH) was −1.0 ppb/K and the efflux ratio [3] was 330. The “ER+Inhibitors” value (Caco‐2 cell monolayers; Caco-2, in the presence of the efflux inhibitor cocktail) was “highest efflux ratio” and the “ER (efflux ratio, Papp BA/Papp AB)” value (Caco‐2 cell monolayers; Caco-2 cell monolayers, no inhibitors) was “largest”.
In the case of `C=C[C@@H]1C[C@]1(NC(=O)[C@@H]1C[C@@H](Oc2ncc(OC)c3ccc(Cl)cc23)CN1C(=O)[C@@H](NC(=O)OC(C)(C)C)C(C)(C)C)C(=O)NS(=O)(=O)C1CC1` [Asunaprevir], the logD [1] is reported as 3.1, the “Temperature coefficient, CDCl3” value ([2]; asunaprevir proton 1’’’‐NH) is reported as −4.3 ppb/K and the “Temperature coefficient, DMSO‐d6” value ([2]; asunaprevir proton 1’’’‐NH) is reported as −2.8 ppb/K. For the same molecule, the “Temperature coefficient, CDCl3” value ([2]; asunaprevir proton 1’’’’‐NH) was −4.3 ppb/K, the “Temperature coefficient, DMSO‐d6” value ([2]; asunaprevir proton 1’’’’‐NH) was −3.5 ppb/K and the “Temperature coefficient, CDCl3” value ([2]; asunaprevir proton 2’‐NH) was −0.3 ppb/K. For the same molecule, the “Temperature coefficient, DMSO‐d6” value ([2]; asunaprevir proton 2’‐NH) was 1.5 ppb/K and the efflux ratio [3] was 270.
For `COC(=O)N[C@H](C(=O)N[C@@H](Cc1ccccc1)[C@@H](O)CN(Cc1ccc(-c2ccccn2)cc1)NC(=O)[C@@H](NC(=O)OC)C(C)(C)C)C(C)(C)C` [Atazanavir], the “Temperature coefficient, CDCl3” value ([2]; atazanavir proton 4‐NH) was −2.0 ppb/K, the “Temperature coefficient, DMSO‐d6” value ([2]; atazanavir proton 4‐NH) was −9.8 ppb/K and the “Temperature coefficient, DMSO‐d6” value ([2]; atazanavir proton 7‐NH) was −4.3 ppb/K. For the same molecule, the “Temperature coefficient, DMSO‐d6” value ([2]; atazanavir proton 12‐NH) was −3.5 ppb/K, the “Temperature coefficient, CDCl3” value ([2]; atazanavir proton 15‐NH) was −1.0 ppb/K and the “Temperature coefficient, DMSO‐d6” value ([2]; atazanavir proton 15‐NH) was −6.5 ppb/K. It also gave an efflux ratio [3] of 40.
